This is an account of results in ChEMBL document CHEMBL3352210, “Aurones as histone deacetylase inhibitors: identification of key features” (Bioorg Med Chem Lett, 2014).

Structures are written as SMILES. Active and inactive are the calls of the source. The rule behind the calls is not given here.

The nature of series [1]: Cytotoxicity against human HepG2 cells assessed as cell viability at 15 uM after 72 hrs by Celltitre-glo assay. The class given is cell-based. The note with it: read-out: Activity.
Series [2] concerns the target T1, Retinoic acid receptor beta (Homo sapiens) (UniProt P10826).
T1 sequence (whole entry): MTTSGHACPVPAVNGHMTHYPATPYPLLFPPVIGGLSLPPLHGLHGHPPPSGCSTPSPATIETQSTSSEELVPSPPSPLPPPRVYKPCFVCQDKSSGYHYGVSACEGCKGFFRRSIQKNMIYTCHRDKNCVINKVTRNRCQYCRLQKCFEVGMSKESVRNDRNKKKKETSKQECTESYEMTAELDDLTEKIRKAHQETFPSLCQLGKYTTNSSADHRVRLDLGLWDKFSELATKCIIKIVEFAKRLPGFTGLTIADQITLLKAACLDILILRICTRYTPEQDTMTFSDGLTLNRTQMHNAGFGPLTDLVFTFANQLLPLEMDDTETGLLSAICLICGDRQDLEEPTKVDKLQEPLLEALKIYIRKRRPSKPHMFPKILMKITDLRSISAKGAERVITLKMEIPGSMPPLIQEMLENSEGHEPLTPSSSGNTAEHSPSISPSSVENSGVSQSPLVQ
Nature of the series: Inhibition of RAR-beta (unknown origin) assessed as change in DNA methylation. In a few lines:
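DNA methylation changes assessed by specific PCR for RARb.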

The target of series [3] is T2, NAD-dependent protein deacetylase sirtuin-2 (Homo sapiens) (UniProt Q8IXJ6).
T2 sequence (whole entry): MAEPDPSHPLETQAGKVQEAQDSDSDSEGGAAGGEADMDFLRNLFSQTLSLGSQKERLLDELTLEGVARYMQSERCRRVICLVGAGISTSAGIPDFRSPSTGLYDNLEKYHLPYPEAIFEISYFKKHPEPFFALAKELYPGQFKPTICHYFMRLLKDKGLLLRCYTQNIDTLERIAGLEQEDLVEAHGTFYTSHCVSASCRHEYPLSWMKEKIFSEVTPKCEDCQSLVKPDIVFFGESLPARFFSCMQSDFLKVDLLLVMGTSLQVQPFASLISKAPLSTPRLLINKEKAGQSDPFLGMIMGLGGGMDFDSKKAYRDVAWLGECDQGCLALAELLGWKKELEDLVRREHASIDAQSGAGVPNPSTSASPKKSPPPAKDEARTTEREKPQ
The series can be described thus: Modulation of sirtuin 2 (unknown origin) by thermal shift assay. The method, boiled down: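 Sirtuin 2 modulation tested by thermal shift assay.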

A short description of series [4]: Cytotoxicity against human MCF7 cells assessed as cell viability at 15 uM after 72 hrs by Celltitre-glo assay. The class given is cell-based. The note with it: read-out: Activity.
Series [5] concerns the target T3, Histone deacetylase (Homo sapiens) (UniProt Q13547+O15379+Q9UBN7+Q92769+Q9UQL6+Q8WUI4+Q9BY41+Q96DB2+P56524+Q9UKV0+Q969S8). Nature of the series: Inhibition of HDAC in human HeLa cell extract at 100 uM after 15 mins by fluorescence assay. Type of series: protein assay.
Series [6] deals with T3, Histone deacetylase (Homo sapiens). Nature of the series: Inhibition of HDAC in human MeT-5A cells assessed as hisone H3 acetylation after 16 hrs by BRET assay. Type of series: cell-based. In a few lines:
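MeT-5A cells transfected with phRluc-C1-BrD and pEYFP-C1 histone H3, then exposed 16 h to increasing doses; BRET signal read as measure of histone H3 acetylation (rise in signal = more acetylation). SAHA used as positive control. Means ± SEM of three independent experiments.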

Series [7] concerns the target Histone deacetylase. Nature of the series: Inhibition of HDAC in human HeLa cell extract after 15 mins by fluorescence assay. The class given is protein assay.
Series [8] is described as follows: Cytotoxicity against human MeT-5A cells after 16 hrs by luciferase reporter gene assay. The class given is cell-based.

As for `O=C(O)c1ccc(/C=C2\Oc3ccc(Cl)cc3C2=O)cc1`, the figures for the viability at 72 h, 15 µM in series [1] and in series [4] were 86% and 109%, respectively. For the same molecule, the inhibition result in series [2] and in series [3] was “inactive” in each case. Further, the inhibition in series [5] was 30%.
As to `O=C(/C=C/c1ccc(Cl)cc1)c1ccccc1O`, the viability at 72 h, 15 µM in series [1] was found to be 62%; in series [4], 90%. For the same molecule, the inhibition result in series [2] and in series [3] was “inactive” each time. Also, the inhibition in series [5] came out at 0%.
As to `COc1ccccc1/C=C1\Oc2ccccc2C1=O` [(Z)-2'-METHOXYAURONE], the results for the viability at 72 h, 15 µM in series [1] and in series [4] were 103% and 88%, respectively. The inhibition entry in series [2] and in series [3] was “inactive” throughout. Besides, in series [5], the inhibition turned out to be 7%.
In the case of `COc1ccc(/C=C2\Oc3ccccc3C2=O)cc1OC` [3',4'-DIMETHOXY-AURONE], the inhibition entry was “Dose-dependent effect” in series [6] and 51% in series [5]. In series [7], this molecule returned an IC50 of 71 µM. For the same molecule, the viability at 72 h, 15 µM in series [1] came out at 114%; in series [4] it was 91%. Also, the Activity result in series [8] was “Dose-dependent effect”. Besides, the inhibition result in series [2] and in series [3] was “inactive” each time.
For `COc1cc(OC)c2c(c1)O/C(=C\c1ccccc1Cl)C2=O`, the viability at 72 h, 15 µM in series [1] worked out at 80%; in series [4], 72%. Also, the inhibition result in series [2] and in series [3] was “inactive” in each case. Moreover, the inhibition in series [5] is 46%.
Regarding `COc1ccc(/C=C2\Oc3cc(OC)cc(OC)c3C2=O)cc1` [4,4',6-TRIMETHOXY-AURONE], the viability at 72 h, 15 µM is 119% in series [1] and 10% in series [4]. Further, the inhibition result in series [2] and in series [3] was “inactive” throughout. In addition, in series [5], the inhibition was found to be 20%.
In the case of `O=C(O)c1ccc(/C=C2\Oc3ccccc3C2=O)cc1`, the viability at 72 h, 15 µM stood at 73% in series [1] and 105% in series [4]. The inhibition entry in series [2] and in series [3] was “inactive” each time. In series [5], this molecule yielded an inhibition of 28%.
For the molecule `COc1ccc(/C=C2\Oc3ccc(Br)cc3C2=O)cc1OC`, the inhibition result in series [6] is “Dose-dependent effect”; in series [5], 14%. Moreover, the viability at 72 h, 15 µM in series [1] came to 93%; in series [4], 108%. Also, the Activity result in series [8] is on record as “Dose-dependent effect”. The inhibition entry in series [2] and in series [3] was “inactive” in each case.
In the case of `COc1cc(OC)c2c(c1)O/C(=C\c1ccccc1)C2=O`, the figures for the viability at 72 h, 15 µM in series [1] and in series [4] were 9% and 73%, respectively. Also, the inhibition result in series [2] and in series [3] was “inactive” throughout. In series [5], the inhibition came to 27%.
On to `Cc1ccc(/C=C/C(=O)c2ccccc2O)cc1`, for which the viability at 72 h, 15 µM is 120% in series [1] and 96% in series [4]. The inhibition result in series [2] and in series [3] was “inactive” in each case. In series [5], this molecule showed an inhibition of 0%.
As to `COc1cccc(/C=C2\Oc3ccccc3C2=O)c1` [3'-METHOXY-AURONE], the values for the viability at 72 h, 15 µM in series [1] and in series [4] were 101% and 89%, respectively. The inhibition result in series [2] and in series [3] was “inactive” each time. The inhibition in series [5] worked out at 1%.
As for `COc1cc(OC)c2c(c1)O/C(=C\c1ccccc1OC)C2=O`, the viability at 72 h, 15 µM in series [1] was determined as 104%; in series [4], 89%. Also, the inhibition result in series [2] and in series [3] was “inactive” each time. This molecule also registered an inhibition in series [5] of 7%.
Regarding `O=C1/C(=C/c2ccc(Cl)cc2)Oc2ccccc21`, the results for the viability at 72 h, 15 µM in series [1] and in series [4] were 110% and 85%, respectively. Further, the inhibition entry in series [2] and in series [3] was “inactive” in each case. This molecule displayed an inhibition in series [5] of 13%.
As to `Cc1ccc(/C=C2\Oc3ccccc3C2=O)cc1`, the viability at 72 h, 15 µM in series [1] is 35%; in series [4], 86%. Besides, the inhibition entry in series [2] and in series [3] was “inactive” throughout. In series [5], the inhibition was found to be 5%.
For the molecule `COc1cccc(/C=C2\Oc3ccccc3C2=O)c1OC`, the figures for the viability at 72 h, 15 µM in series [1] and in series [4] were 104% and 94%, respectively. Moreover, the inhibition entry in series [2] and in series [3] was “inactive” throughout. In series [5], this molecule registered an inhibition of 12%.
As for `COCOc1cc(OCOC)c2c(c1)O/C(=C\c1ccc(OCOC)c(OCOC)c1)C2=O`, the IC50 in series [7] was 40 µM. The viability at 72 h, 15 µM stood at 7% in series [1] and 21% in series [4]. The inhibition result in series [2] and in series [3] was “inactive” in each case. The inhibition in series [5] amounted to 75%.
Consider `COc1ccc(/C=C2\Oc3ccccc3C2=O)cc1` [4'-METHOXY-AURONE], for which the viability at 72 h, 15 µM in series [1] is 65%; in series [4], 88%. The inhibition entry in series [2] and in series [3] was “inactive” throughout. The molecule also showed an inhibition in series [5] of 23%.
Turning to `COc1cccc(/C=C2\Oc3ccc(Cl)cc3C2=O)c1OC`, the viability at 72 h, 15 µM was found to be 99% in series [1] and 115% in series [4]. Besides, the inhibition result in series [2] and in series [3] was “inactive” each time. In series [5], this molecule displayed an inhibition of 6%.
